Several values for one entry are separate records, joined by “and”; a condition that tells them apart may be missing. Equal values may be shown once.
Columns and labels:
HEK-293T = experiment: Multiplex assay against HEK293T; type: toxicity, cell-based; settings: human, number of replicates 2
Procedure, shortened: (§1)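 Live cells carried four stains from seeding: Hoechst33342, BioTracker Green Microtubule Cytoskeleton Dye, MitoTracker Red and Annexin V Alexa Fluor 680. They were imaged on a CQ1 microscope at 37°C and 5% CO2 after compound addition. Using CellPathfinder machine-learning gating, cells were split into Hoechst high-intensity objects or normal cells, normal cells into healthy, pyknosed or fragmented nuclei, and pyknosed cells into mitotic or apoptotic; tubulin, mitochondrial-mass and membrane-permeability phenotypes are per cents of healthy-nucleus cells.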

U2OS = experiment: Multiplex assay against U2OS; type: toxicity, cell-based; settings: human, number of replicates 2; procedure, shortened: as §1
[1] = 24 h, 1 µM, compound concentration 1 uM
[2] = 24 h, 10 µM, compound concentration 10 uM
[3] = 48 h, 1 µM, compound concentration 1 uM
[4] = 48 h, 10 µM, compound concentration 10 uM
[5] = 12 h, 1 µM, compound concentration 1 uM
[6] = 12 h, 10 µM, compound concentration 10 uM

## CC(=O)N(CCN(C)C)c1ccc(N/C(=C2\C(=O)Nc3cc(Cl)ccc32)c2ccccc2)cn1
HEK-293T; [1]
  Population Normal (%): 93% and 92%
  Population Pyknosed Nuclei (%): 9% and 8%
  Population Tubulin-Different-Phenotype (%): 51% and 49%
  Total Cell Count: 869 and 891
HEK-293T; [2]
  Population Apoptotic (%): 87% and 94%
  Population Fragmented Nuclei (%): 6% and 4%
  Population Healthy Nuclei (%): 80% and 83%
  Population Hoechst High Intensity Objects (%): 20% and 23%
  Population Membrane Permeable-Phenotype (%): 0% and 2%
  Population Mitochondria Different-Phenotype (%): 95% and 92%
  Population Mitotic Cells (%): 12% and 5%
  Population Normal (%): 79% and 76%
  Population Pyknosed Nuclei (%): 13% and 12%
  Population Tubulin-Different-Phenotype (%): 93% and 92%
  Total Cell Count: 229 and 181
HEK-293T; [3]
  Population Apoptotic (%): 12% and 13%
  Population Fragmented Nuclei (%): 11% and 6%
  Population Healthy Nuclei (%): 83% and 88%
  Population Hoechst High Intensity Objects (%): 7% and 9%
  Population Membrane Permeable-Phenotype (%): 3%
  Population Mitochondria Different-Phenotype (%): 1% and 3%
  Population Mitotic Cells (%): 87% and 86%
  Population Normal (%): 93% and 90%
  Population Pyknosed Nuclei (%): 4% and 5%
  Population Tubulin-Different-Phenotype (%): 25% and 29%
  Total Cell Count: 1828 and 1568
HEK-293T; [4]
  Population Apoptotic (%): 86% and 90%
  Population Fragmented Nuclei (%): 9% and 5%
  Population Healthy Nuclei (%): 81% and 83%
  Population Hoechst High Intensity Objects (%): 20% and 19%
  Population Membrane Permeable-Phenotype (%): 0% and 3%
  Population Mitochondria Different-Phenotype (%): 77% and 80%
  Population Mitotic Cells (%): 13% and 10%
  Population Normal (%): 79% and 80%
  Population Pyknosed Nuclei (%): 8% and 10%
  Population Tubulin-Different-Phenotype (%): 93%
  Total Cell Count: 324 and 235
U2OS; [5]
  Population Apoptotic (%): 72% and 71%
  Population Healthy Nuclei (%): 84% and 68%
  Population Hoechst High Intensity Objects (%): 0% and 1%
  Population Membrane Permeable-Phenotype (%): 1% and 10%
  Population Mitochondria Different-Phenotype (%): 0% and 2%
  Population Mitotic Cells (%): 27% and 28%
  Population Normal (%): 100% and 98%
  Population Pyknosed Nuclei (%): 11% and 12%
  Population Tubulin-Different-Phenotype (%): 52% and 23%
U2OS; [6]
  Population Apoptotic (%): 64% and 80%
  Population Fragmented Nuclei (%): 11% and 8%
  Population Healthy Nuclei (%): 54% and 60%
  Population Hoechst High Intensity Objects (%): 0% and 1%
  Population Membrane Permeable-Phenotype (%): 13% and 19%
  Population Mitochondria Different-Phenotype (%): 86% and 59%
  Population Mitotic Cells (%): 35% and 19%
  Population Normal (%): 100% and 98%
  Population Pyknosed Nuclei (%): 33% and 30%
  Population Tubulin-Different-Phenotype (%): 86% and 71%
U2OS; [1]
  Population Apoptotic (%): 72% and 40%
  Population Fragmented Nuclei (%): 3% and 11%
  Population Healthy Nuclei (%): 85% and 79%
  Population Hoechst High Intensity Objects (%): 0% and 1%
  Population Membrane Permeable-Phenotype (%): 2% and 4%
  Population Mitochondria Different-Phenotype (%): 0%
  Population Mitotic Cells (%): 27% and 60%
  Population Normal (%): 100% and 98%
  Population Pyknosed Nuclei (%): 10% and 9%
  Population Tubulin-Different-Phenotype (%): 59% and 33%
U2OS; [2]
  Population Apoptotic (%): 93% and 88%
  Population Fragmented Nuclei (%): 10% and 16%
  Population Healthy Nuclei (%): 31% and 23%
  Population Hoechst High Intensity Objects (%): 3% and 4%
  Population Membrane Permeable-Phenotype (%): 61% and 50%
  Population Mitochondria Different-Phenotype (%): 76% and 90%
  Population Mitotic Cells (%): 6% and 11%
  Population Normal (%): 96% and 95%
  Population Pyknosed Nuclei (%): 57% and 60%
  Population Tubulin-Different-Phenotype (%): 87% and 90%
U2OS; [3]
  Population Apoptotic (%): 82% and 88%
  Population Fragmented Nuclei (%): 3% and 13%
  Population Healthy Nuclei (%): 86% and 66%
  Population Hoechst High Intensity Objects (%): 0%
  Population Membrane Permeable-Phenotype (%): 2% and 10%
  Population Mitochondria Different-Phenotype (%): 1% and 5%
  Population Mitotic Cells (%): 18% and 11%
  Population Normal (%): 99% and 100%
  Population Pyknosed Nuclei (%): 9% and 19%
  Population Tubulin-Different-Phenotype (%): 67% and 47%
U2OS; [4]
  Population Apoptotic (%): 92% and 100%
  Population Fragmented Nuclei (%): 26% and 38%
  Population Healthy Nuclei (%): 11% and 2%
  Population Hoechst High Intensity Objects (%): 3% and 2%
  Population Membrane Permeable-Phenotype (%): 52% and 100%
  Population Mitochondria Different-Phenotype (%): 48% and 100%
  Population Mitotic Cells (%): 7% and 0%
  Population Normal (%): 96% and 98%
  Population Pyknosed Nuclei (%): 61% and 59%
  Population Tubulin-Different-Phenotype (%): 100%
